We go through three compounds from PMC4138289 (Nature chemical biology, 2014).

In one data set the test system is mouse spleen proteomes. Briefly: in vivo proteome reactivity, gel-based ABPP of mouse spleen. The note with it: mice, 10 or 20 mg/kg, i.p., 1 hr. The procedure, abridged: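 C57BL/6 mice dosed i.p. in saline/EtOH/DMSO/Cremophor EL 17:1:1:1 (10 μL g−1). Inhibitor (20 mg/kg) or vehicle for 1 hr, then probe (10 or 20 mg/kg) for 1 hr; isoflurane, cervical dislocation. Tissues were DPBS-washed and bead-homogenized, spun at 1,500 × g, then 100,000 × g for 45 min (membrane/cytosolic) and set to 2 mg/mL. Rhodamine-azide click, SDS-PAGE, in-gel fluorescence.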

Data set [1] deals with proteomes of cancer cell lines. Description: in situ proteomic reactivity by gel-based ABPP in cancer cells. In kind it is cell-based, human. Particulars: in situ treatment with 1 μM probe, cancer cells (SW620 and others).
The nature of data set [2]: cytotoxicity, Sulforhodamine B assay, EGFR-independent cell lines. In kind it is cell-based. The note with it: human (MDA-MB-435S, SW620), mouse (NIH3T3). For orientation: The SRB assay estimates cell density from bound dye.
A short description of data set [3]: time course of compound concentrations in A431 cells. The note with it: relative cellular concentrations. In kind it is in vitro ADME, human.

The structures appear in SMILES notation.

On to `C#Cc1cccc(Oc2ccc(-c3nn([C@@H]4CCCN(C(=O)C=C)C4)c4ncnc(N)c34)cc2)c1` [Probe 4], for which the “in vivo proteomic reactivity” value with mouse spleen proteomes was “higher proteomic reactivity than probe 6”. Consider `C#CCOc1cc2ncnc(Nc3ccc(F)c(Cl)c3)c2cc1NC(=O)CCCN(C)C` [Probe 13], for which the time-dependent proteomic reactivity result in data set [1] is reported as “Negligible time-dependent proteomic reactivity”. On to `CN(C)C/C=C/C(=O)Nc1cc2c(Nc3ccc(F)c(Cl)c3)ncnc2cc1O[C@H]1CCOC1` [afatinib, reference compound], for which the IC50 – broadly, the point on the concentration scale where inhibition reaches its midpoint – at 72 h in data set [2] was 0.7 to 2.2 µM. For the same compound, the “stability / accumulation of compound in cells” value in data set [3] is reported as “more prolonged accumulation in cells”.
